Measured values reported in the EternaBench riboswitch data.

System: MS2 coat protein
Test: apparent Kd, MS2 coat protein; higher = weaker binding; RNA-MaP array; FMN 200 µM where present
Procedure, shortened: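 On Illumina sequencing-chip clusters, designs were transcribed by stalled E. coli RNA polymerase and titrated with SNAP-549-labelled MS2 coat protein (0.7 or 1.5 nM, doubling to 3 µM), without and then with constant ligand, in 100 mM Tris-HCl pH 7.5, 80 mM KCl, 4 mM MgCl2, BSA, DTT, yeast tRNA and Tween-20. Apparent Kd is the median of filtered per-cluster curve fits to green signal normalised to red-channel RNA signal and control-cluster median Fmax.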

[1] = designed as: OFF switch for flavin mononucleotide, no ligand
[2] = ligand present: flavin mononucleotide, designed as: OFF switch for flavin mononucleotide
[3] = designed as: ON switch for flavin mononucleotide, no ligand
[4] = ligand present: flavin mononucleotide, designed as: ON switch for flavin mononucleotide

Sequence	apparent Kd [1] [nM]	apparent Kd [2] [nM]	apparent Kd [3] [nM]	apparent Kd [4] [nM]
GAUUAGUGAGGAUAUGGUAAAGAUAAGAUGAUGAAAGAACUCCAGAAGGCACAUGAGGAUCACCCAUGUAGUAU	17.4	21.6		
GAUUGACGACAAUUACAUGAGGAUCACCCAUGUUGUAGGAUGCAGGAUAUGUGGUAUAUUAUUUAACAGAAGGGCAAUAAUUUU			25.8	29.3
GCAACGCCUGACAUGAGGAUCACCCAUGUUAGAUUGUUAUGUCAGGAUAUUGUCUAGAAACUAGACAAGAAGGGAUGCGUUGCU			304	21.8
GCAACGCCUGACAUGAGGAUCACCCAUGUUAGAUUGUUAUGUCAGGAUAUUGUCUCGAAACGAGAUGAGAAGGGAUAUGUUGCU			997	61.2
GCAAGGCAUGUAGGAUAUCGAGCUCAAAGAGCUCGAGAAGGACAUGAGGAUCACCCAUGUGCUCACAGACAGUGAGCGCCUUGC	18.4	44.4		
GCAAUAGCAUGAGGAUAUGUUGGAGUUUAGACAGCAGAAGGCAUGUCAUAAGACAUGAGGAUCACCCAUGUAAUUACAAUAGCA			32.7	12.1
GCAAUCGCAUGAGGAUAUGCUGGAGUUUAGACAGCAGAAGGCAUGUCAUAAGACAUGAGGAUCACCCAUGUAGUUACAAUGGCA			41	11.9
GCACGGAUGGUAGGAUAUCAUUGCGAUUAGCUAUGAGAAGGACCACAUGAGGAUCACCCAUGUCCUCUAAUUAGCCUUCCGUGC	179	297		
GCACGGCAUGUAGGAUAUGCAUAGCAUUGCUAUGCAGAAGGACAUGAGGAUCACCCAUGUAUGUAUUCCAUACAUUUCCCGUGC	5.5	7.65		
GCACUCAAGUUAGGAUAUGGACCAGAAACUGGUCCAGAAGGAACAUGGGAACAUGAGGAUCACCCAUGUUCCAGAAACGAGUGC			840	186
GCACUGACAGGAUAUACAUGAGGAUCACCCAUGUGACCCUUACAGUACUCGCGUACUGGUAGAAGGGUCUGUGC		140		
GCACUGGAUGUAGGAUAUCAGGACGAUAAGUCCUGAGAAGGACAUGAGGAUCACCCAUGUCUCAAAACCAGUGCAUAUAAUAUA	13.2	19.1		
GCACUGGAUGUAGGAUAUCAGGACGAUAAGUCCUGAGAAGGACAUGAGGAUCACCCAUGUCUCAUAAACCAGUGCUAUAAUAUA	14.6	18.8		
GCACUUGCGUAGAAGGUACUAUAUAAUGCAGUGUAAGGAUAUACAUACAUGAGGAUCACCCAUGUAAAUGGAAUUUGCAAGUGC			11.8	9.15
GCAGAACAUGAGGAUCACCCAUGUCUCUAAUAUCGAGGAUAUGGGCACGGUAUAUCCGAACCAGAAGGCGAACUGC			272	60
GCAGACGUAGUGAGGAUAUGCUCUACCUCGGUAGAGCAGAAGGCACAUGAGGAUCACCCAUGUGGUUCUUCUGC	28.2	339		
GCAGCACAAUAUUACAUGAGGAUCACCCAUGUCGAUUGUUAUGAGGAUAUGCAUCGUAUGAAGUUGCAGAAGGCAUUGUGCUGC			9.4	6.09
GCAGCUAAUAUUAUACAUGAGGAUCACCCAUGUUACAUGUGUAAGGAUAUUGAUGUUUAUAUAAACAAGAAGGUACGAAGCUGC			20.5	13.1
GCAGGAUAAGUGAGGAUAUACCUAUGGAUACAUAGGUAGAAGGUACAUGAGGAUCACCCAUGUUCCUUACCUGC	11.9	13.4		
GCAUCCAAUGUGAGGAUAUACCUCUGGAUACAUAGGUAGAAGGCACAUGAGGAUCACCCAUGUCCUAAGGAUGC	130	149		
GCAUCCCAUGUCAGGAUAUGCUGUACCUUGGUACAGCAGAAGGGACAUGAGGAUCACCCAUGUGCCUAGGAUGC	51.2	438		
GCAUGAGACUAAGGAUAUGAUGUACCUAUAUGUGACAUGAGGAUCACCCAUGUGGUAAGUAUGAUUCAGAAGGUAGAGACAUGC			33.7	21.3
GCAUGAUACUAGGAUAUCAGCAUACUUCAAUGUUGAGAAGGAGUAACAUGAGGAUCACCCAUGUAUCCAACAUG	59.4	166		
GCAUGCAAGUAGAAGGUCGGAUAUUUUGAUACCGAAGGAUAUGCAGAAUCAUAUCCACAUGAUAACAUGAGGAUCACCCAUGUA	15.3	12.7		
GCAUGUAAGCAGAAGGGCAGAUAUUUUGAUACUGCAGGAUAUGCAGAAUCAUAUCCACAUGAUAACAUGAGGAUCACCCAUGUA	32.3	29		
GCAUUGAGUGUGAGGAUAUGCUGGUCCUUGGAUCAGCAGAAGGCACAUGAGGAUCACCCAUGUGAAUACAAUGC	20.9	116		
GCCAACGCAUGAGGAUAUGCUCCCGUUUCGGGAGCAGAAGGCAUGUCAUAAGACAUGAGGAUCACCCAUGUAGUUAACAUGGCA			572	31.2
GCCAGGCAUGUAGGAUAUCCAUUGCGUCGCGUUGGAGAAGGGCAGCACACAUGAGGAUCACCCAUGUGGUCUCCCAUGUAGUGU	163	206		

Sequence	apparent Kd [1] [nM]	apparent Kd [2] [nM]	apparent Kd [3] [nM]	apparent Kd [4] [nM]
GCCAUCAUAUGAGGAUAUGACACCGAAACGGUGUCAGAAGGCAUGUCGAUAGACAUGAGGAUCACCCAUGUUUACAUGAUGGCA			91.5	20.7
GCCAUCAUAUGAGGAUAUGACACCGAAACGGUGUCAGAAGGCAUGUCGAUAGACAUGAGGAUCACCCAUGUUUAGAUGAUGGCA			104	21.5
GCCAUCGCAUGAGGAUAUGCUCCCGUUUCGGGAGCAGAAGGCAUGUCACAAGACAUGAGGAUCACCCAUGUAGUUAAGAUGGCA			194	8.52
GCCAUCGCAUGAGGAUAUGCUCCGGUUUCCGGAGCAGAAGGCAUGUCAUAAGACAUGAGGAUCACCCAUGUAGCUAAGAUGGCA			307	11.9
GCCAUCGCAUGAGGAUAUGCUCCGGUUUCCGGAGCAGAAGGCAUGUCGUAAGACAUGAGGAUCACCCAUGUAGUCAAGAUGGCA			912	41.5
GCCAUCGCAUGAGGAUAUGCUCCGGUUUCCGGAGCAGAAGGCGUGUCAUUAGACAUGAGGAUCACCCAUGUAGUUAAGAUGGCA			489	21.3
GCCAUCGCAUGAGGAUAUGGCACCGAAACGGUGCCAGAAGGCAUGUCAAUAGACAUGAGGAUCACCCAUGUAUUAUCGAUGGCA			274	29.1
GCCAUCGUAUGAGGAUAUGGCACCGAAACGGUGCCAGAAGGCAUGUCUAUAGACAUGAGGAUCACCCAUGUGUUAUCGAUGGCA			146	14.8
GCCAUCUCAUGAGGAUAUGCUCCCGUUUCGGGAGCAGAAGGCAUGUCAUAAGACAUGAGGAUCACCCAUGUAGUUAAGAUGGCA			286	11.8
GCCCAACAUGAGGAUCACCCAUGUAAGGAUAUUGGAUGUGUGUGGAAACAUAUAUAAACGAGAAGGUACAGGGC	38.4	28.9		
GCCCGGGCAGGAUAUGCCCGGGCGCACAUGAGGAUCACCCAUGUGGCCCUGUGCCGUCCGGCAGAAGGGCCCGGGC	90.1	87.4		
GCCCUCGCUGAGGAUAUUAUCUGGCUCGACUGAUAAGAAGGCAGUACAUGAGGAUCACCCAUGUGGUUCGUUCG	50.5	142		
GCCUAGACUAGGCCCACGGCAUCACAGGAUAUGCCAAUCACAUGAGGAUCACCCAUGUCAACUCCGCAGAAGGGUGAUAUCGUG			235	14.3
GCCUGCUGGCAAGGAUAUUCUGUGCGGUUCCGGCUCGUGUCUGUUACAUGAGGAUCACCCAUGUGGGAGAAGGUGUCUGUGGCC	6.21	5.88		
GCCUUAUCCGUCAGGAUAUACAGCCGUUAGUUGUUGUAGAAGGGACAUGAGGAUCACCCAUGUACGUACCAUUG	18.7	30.7		
GCCUUAUCCGUCAGGAUAUACAUUUUUUUGUUGUUGUAGAAGGGACAUGAGGAUCACCCAUGUACAUUACAUUG	21.5	25.1		
GCCUUAUCGGUCAGGAUAUACAUUUGUUAGUUGUUGUAGAAGGGACAUGAGGAUCACCCAUGUACAUUACAUUG	22.4	40.3		
GCCUUAUCUGUCAGGAUAUACAAUAAUUUUUUUUUGUAGAAGGGACAUGAGGAUCACCCAUGUACAUUACAUUG	40	201		
GCGAAUCAGUGAGGAUAUACAUAAUUUAUACCUGUAGAAGGCACAAACCUCAAGACAUGAGGAUCACCCAUGUGACAUAUCGCU	43.3	66.8		
GCGAAUUAGUGAGGAUAUACAUAAUUUAUAACUGUAGAAGGCACAAUCCUCAAGACAUGAGGAUCACCCAUGUGGUAUUACGCU	151	911		
GCGACGGCGAAAGGAUAUCAAAAUCAACAGUGUUGAGAAGGUUCUCCGAGGGUCGCACAUGAGGAUCACCCAUGUCGCGAAUCU			13.1	10.3
GCGAUUUUGUAAGGAUAUACACGAGUUUUAAGUGUAGAAGGUGCUUACAUGAGGAUCACCCAUGUAUAAAUGUAUAAUAGUCGC			9.14	8.18
GCGCAAACGCCAAAAGGCGAAACAACAUGAGGAUCACCCAUGUAGGAUAUCGAUUGCUUUGCAGUCGAGAAGGACAUAAUGCGC	17.1	16.1		
GCGCACUAAGUGAGGAUAUCGUUUAUUUAUAGGAUCGAGAAGGCACAUGAGGAUCACCCAUGUUAAACGUGCGC	18.5	13.9		
GCGCAUUUAAGAUUUAUAUAAUUGUCAGAAGGUGAAAAGACGACAUGAGGAUCACCCAUGUAAUUCAAGGAUAUGAUUUAGCGC			34.3	13.3
GCGCCUCAGAACAUGAGGAUCACCCAUGUGCUGCGGGCGCCGUAGGAUAUGAUGGUACGCUACCAUCAGAAGGAUGAUGGUACC				5.02
GCGCGCGCAGGAUAUACAAUGCGCGCGCGAAAGUGUGUGUUACAUGAGGAUCACCCAUGUAGAAGGGUGUGUGU	539	492		
